pIC50: −log10 of the molar value. The source made the active and inactive calls. The rule behind the calls is not given here.
Tests used:
Format in all cases: cell-based
KB = assay: Antiproliferative activity against human KB cells after 72 hrs by SRB assay; conditions: for pIC50: Homo sapiens, KB
How it was run: (§1)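 SRB assay. Cells at 3–5 × 10^3/well were exposed to a range of sample concentrations for 72 h. They were fixed in 50% TCA for 30 min, stained with 0.04% SRB for 30 min, and the dye was dissolved in 10 mM Tris base. Absorbance read at 515 nm. Medium was RPMI 1640 with 10% FBS at 37 °C, 5% CO2. KBvin cells were kept in 100 nM vincristine.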

A549 = assay: Antiproliferative activity against human A549 cells after 72 hrs by SRB assay; conditions: for pIC50: Homo sapiens, A549, 72 h; how it was run: as §1
KBVIN [1] = assay: Inhibition of P-gp-mediated multidrug-resistance in human KBVIN cells assessed as […] of paclitaxel-induced cell survival rate at 10 uM after 72 hrs by SRB assay
[2] = Antiproliferative activity against human multidrug-resistant KBVIN cells after 72 hrs by SRB assay; conditions: for pIC50: Homo sapiens, KBVIN; how it was run: as §1
DU-145 = assay: Antiproliferative activity against human DU145 cells after 72 hrs by SRB assay; conditions: for pIC50: Homo sapiens, DU-145, 72 h; how it was run: as §1
[3] = biological target: ATP-dependent translocase ABCB1 (Homo sapiens, UniProt P08183); assay: Inhibition of P-gp over expressed in human multidrug-resistant KBVIN cells assessed as intracellular accumulation of doxorubicin at 10uM after 3 hrs by fluorescence microplate reader analysis relative to control
Chain of ATP-dependent translocase ABCB1 (P08183 whole entry): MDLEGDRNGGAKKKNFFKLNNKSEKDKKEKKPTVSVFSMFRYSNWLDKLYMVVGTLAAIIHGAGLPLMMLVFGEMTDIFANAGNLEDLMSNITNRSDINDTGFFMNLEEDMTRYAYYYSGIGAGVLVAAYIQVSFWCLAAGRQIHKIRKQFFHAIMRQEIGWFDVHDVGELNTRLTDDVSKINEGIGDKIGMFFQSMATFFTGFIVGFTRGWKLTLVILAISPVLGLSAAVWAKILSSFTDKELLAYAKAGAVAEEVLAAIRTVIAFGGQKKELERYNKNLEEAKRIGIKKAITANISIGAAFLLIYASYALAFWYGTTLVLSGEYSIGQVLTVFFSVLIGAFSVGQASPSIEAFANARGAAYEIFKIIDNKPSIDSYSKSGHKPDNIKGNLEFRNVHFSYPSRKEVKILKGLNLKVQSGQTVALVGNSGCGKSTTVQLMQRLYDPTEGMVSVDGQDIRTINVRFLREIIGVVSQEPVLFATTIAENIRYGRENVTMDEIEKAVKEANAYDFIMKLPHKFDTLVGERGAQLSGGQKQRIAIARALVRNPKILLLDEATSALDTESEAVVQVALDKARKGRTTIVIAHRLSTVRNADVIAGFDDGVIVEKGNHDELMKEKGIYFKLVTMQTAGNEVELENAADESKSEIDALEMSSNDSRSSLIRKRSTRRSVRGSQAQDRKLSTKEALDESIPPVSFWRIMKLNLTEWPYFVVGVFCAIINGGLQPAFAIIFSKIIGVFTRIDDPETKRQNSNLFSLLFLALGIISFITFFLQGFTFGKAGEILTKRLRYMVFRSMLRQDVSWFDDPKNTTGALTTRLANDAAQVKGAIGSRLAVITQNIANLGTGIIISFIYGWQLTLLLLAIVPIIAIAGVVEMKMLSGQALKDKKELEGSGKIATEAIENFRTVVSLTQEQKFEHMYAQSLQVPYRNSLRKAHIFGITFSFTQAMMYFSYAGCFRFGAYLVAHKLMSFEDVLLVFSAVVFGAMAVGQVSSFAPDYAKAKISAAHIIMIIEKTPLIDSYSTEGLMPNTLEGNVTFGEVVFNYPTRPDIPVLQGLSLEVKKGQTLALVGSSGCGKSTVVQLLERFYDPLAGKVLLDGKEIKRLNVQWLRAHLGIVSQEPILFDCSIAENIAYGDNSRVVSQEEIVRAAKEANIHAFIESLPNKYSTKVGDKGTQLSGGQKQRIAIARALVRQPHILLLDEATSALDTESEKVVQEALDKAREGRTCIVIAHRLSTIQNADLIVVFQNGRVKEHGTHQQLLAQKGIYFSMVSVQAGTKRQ
How it was run: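 KBvin cells at 5 × 10^3/well were pretreated with compound for 1 h, then given doxorubicin (10 μM final) for 3 h. Cells were washed with ice-cold PBS and lysed in 1% SDS/PBS. Verapamil or CsA served as positive control.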

NIH3T3 [4] = assay: Inhibition of human P-gp-mediated multidrug-resistance in mouse NIH3T3 MDR cells assessed as potentiation of in paclitaxel-induced cytotoxic activity at 10 uM after 72 hrs by SRB assay; conditions: human P-gp expressed in mouse cells
NIH3T3 [5] = assay: Inhibition of human P-gp-mediated multidrug-resistance in mouse NIH3T3 MDR cells assessed as potentiation of in vincristine-induced cytotoxic activity at 10 uM after 72 hrs by SRB assay; conditions: Mus musculus cells expressing human P-gp
KBVIN [6] = assay: Inhibition of P-gp-mediated multidrug-resistance in human KBVIN cells assessed as fold decrease in paclitaxel IC50 for cytotoxic activity at 10 uM after 72 hrs by SRB assay relative to control
How it was run: (§2)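 KBvin cells were exposed to graded concentrations of anticancer drug (doxorubicin, paclitaxel or vincristine), alone or with 10 μM test compound, for 72 h. Growth was read by SRB assay. IC50 was found by log-linear interpolation. Reversal fold = IC50 (drug alone) / IC50 (drug + compound). Verapamil was the positive control. Each experiment was run at least three times.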

KBVIN [7] = assay: Inhibition of P-gp-mediated multidrug-resistance in human KBVIN cells assessed as fold decrease in doxorubicin IC50 for cytotoxic activity at 10 uM after 72 hrs by SRB assay relative to control; how it was run: as §2
KBVIN [8] = assay: Inhibition of P-gp-mediated multidrug-resistance in human KBVIN cells assessed as fold decrease in vincristine IC50 for cytotoxic activity at 10 uM after 72 hrs by SRB assay relative to control; how it was run: as §2

Row | SMILES | pIC50 (KB) | pIC50 (A549) | inhibition (KBVIN [1]) | pIC50 [2] | pIC50 (DU-145) | fold change (FC) [3] | inhibition (NIH3T3 [4]) | inhibition (NIH3T3 [5]) | fold change (FC) (KBVIN [6]) | fold change (FC) (KBVIN [7]) | fold change (FC) (KBVIN [8]) | Activity (KB; human, kb) | Activity (A549; human, a549, 72 h) | Activity ([2]; human, kbvin) | Activity (DU-145; human, du-145, 72 h)
1 | COc1cc(COC(=O)c2ccc(C#N)cc2)c(-c2c(COC(=O)c3ccc(C#N)cc3)cc(OC)c3c2OCO3)c2c1OCO2 | < 4.00 | < 4.00 | inactive | < 4.00 | < 4.00 | – | – | – | – | – | – | – | – | – | –
2 | COc1cccc2c1C(=O)c1c(O)c3c(c(O)c1C2=O)C[C@@](O)(C(=O)CO)C[C@@H]3O[C@H]1C[C@H](N)[C@H](O)[C@H](C)O1 [DOXORUBICIN] | – | – | – | – | – | 1.2 | – | – | – | – | – | – | – | – | –
3 | COc1c(Br)c(CO)c(-c2c(CO)c(Br)c(OC)c3c2OCO3)c2c1OCO2 | < 4.00 | < 4.00 | inactive | < 4.00 | < 4.00 | – | – | – | – | – | – | – | – | – | –
4 | C/C=C/C=C/C(=O)OCc1cc(OC)c2c(c1-c1c(COC(=O)/C=C/C=C/C)cc(OC)c3c1OCO3)OCO2 | < 4.00 | < 4.00 | – | < 4.00 | < 4.00 | 1.2 | Active | Active | 21 | 3 | 54 | – | – | – | –
5 | COc1c2c(c3c(c1Br)c(=O)oc(=O)c1c(Br)c(OC)c4c(c13)OCO4)OCO2 | < 4.00 | < 4.00 | inactive | < 4.00 | < 4.00 | – | – | – | – | – | – | – | – | – | –
6 | CCCC(C)C(=O)OCc1cc(OC)c2c(c1-c1c(COC(=O)C(C)CCC)cc(OC)c3c1OCO3)OCO2 (racemic) | < 4.00 | < 4.00 | – | < 4.00 | < 4.00 | 1.2 | Active | Active | 25 | 31 | 53 | – | – | – | –
7 | COC(=O)c1c(I)c(OC)c2c(c1-c1c3c(c(OC)c(I)c1C(=O)OC)OCO3)OCO2 | < 4.00 | < 4.00 | inactive | < 4.00 | < 4.00 | – | – | – | – | – | – | – | – | – | –
8 | COc1cc(COC(=O)c2ccc3ccccc3n2)c(-c2c(COC(=O)c3ccc4ccccc4n3)cc(OC)c3c2OCO3)c2c1OCO2 | – | – | Active | – | – | – | – | – | – | – | – | Toxic | Toxic | Toxic | Toxic
9 | CCCC(=O)OCc1cc(OC)c2c(c1-c1c(COC(=O)CCC)cc(OC)c3c1OCO3)OCO2 | < 4.00 | < 4.00 | – | < 4.00 | < 4.00 | 1.2 | Active | Active | 32 | 4 | 50 | – | – | – | –
10 | CCC(C)C(=O)OCc1cc(OC)c2c(c1-c1c(COC(=O)C(C)CC)cc(OC)c3c1OCO3)OCO2 (racemic) | < 4.00 | < 4.00 | – | < 4.00 | < 4.00 | 1.2 | Active | Active | 26 | 21 | 70 | – | – | – | –
11 | COc1ccc(C(=O)OCc2cc(OC)c3c(c2-c2c(COC(=O)c4ccc(OC)c(OC)c4)cc(OC)c4c2OCO4)OCO3)cc1OC | < 4.00 | < 4.00 | – | < 4.00 | < 4.00 | 1.2 | Active | Active | 89 | 21 | 202 | – | – | – | –
12 | COc1c(Br)c(COC(=O)c2ccccc2)c(-c2c(COC(=O)c3ccccc3)c(Br)c(OC)c3c2OCO3)c2c1OCO2 | < 4.00 | < 4.00 | – | < 4.00 | < 4.00 | – | – | – | – | – | – | – | – | – | –
13 | COc1cc(COC(=O)C(C)C)c(-c2c(COC(=O)C(C)C)cc(OC)c3c2OCO3)c2c1OCO2 | < 4.00 | < 4.00 | – | < 4.00 | < 4.00 | 1.2 | Active | Active | 21 | 7 | 61 | – | – | – | –
14 | COc1ccc(C(=O)OCc2cc(OC)c3c(c2-c2c(COC(=O)c4ccc(OC)cc4)cc(OC)c4c2OCO4)OCO3)cc1 | < 4.00 | < 4.00 | – | < 4.00 | < 4.00 | 1.2 | Active | Active | 27 | 11 | 50 | – | – | – | –
15 | COc1cc(COC(=O)C=C(C)C)c(-c2c(COC(=O)C=C(C)C)cc(OC)c3c2OCO3)c2c1OCO2 | < 4.00 | < 4.00 | – | < 4.00 | < 4.00 | 1.2 | Active | Active | 326 | 7 | 560 | – | – | – | –
16 | COc1cc(COC(=O)C2CCCCC2)c(-c2c(COC(=O)C3CCCCC3)cc(OC)c3c2OCO3)c2c1OCO2 | < 4.00 | < 4.00 | – | < 4.00 | < 4.00 | 1.2 | Active | Active | 24 | 30 | 239 | – | – | – | –
17 | COc1cc(COC(=O)c2ccc(C(F)(F)F)nc2)c(-c2c(COC(=O)c3ccc(C(F)(F)F)nc3)cc(OC)c3c2OCO3)c2c1OCO2 | < 4.00 | < 4.00 | inactive | < 4.00 | < 4.00 | – | – | – | – | – | – | – | – | – | –
18 | CCC(=O)OCc1cc(OC)c2c(c1-c1c(COC(=O)CC)cc(OC)c3c1OCO3)OCO2 | < 4.00 | < 4.00 | – | < 4.00 | < 4.00 | 1.2 | Active | Active | 12 | 4 | 31 | – | – | – | –
19 | CCCCC(=O)OCc1cc(OC)c2c(c1-c1c(COC(=O)CCCC)cc(OC)c3c1OCO3)OCO2 | < 4.00 | < 4.00 | – | < 4.00 | < 4.00 | 1.2 | Active | Active | 24 | 9 | 161 | – | – | – | –
20 | COc1c(Br)c(C(=O)O)c(-c2c3c(c(OC)c(Br)c2C(=O)O)OCO3)c2c1OCO2 | < 4.00 | < 4.00 | – | < 4.00 | < 4.00 | – | – | – | – | – | – | – | – | – | –
21 | COc1cc(COC(=O)c2ccccc2)c(-c2c(COC(=O)c3ccccc3)cc(OC)c3c2OCO3)c2c1OCO2 | < 4.00 | < 4.00 | – | < 4.00 | < 4.00 | 1.2 | Active | Active | 167 | 9 | 101 | – | – | – | –
22 | C/C=C/C(=O)OCc1cc(OC)c2c(c1-c1c(COC(=O)/C=C/C)cc(OC)c3c1OCO3)OCO2 | < 4.00 | < 4.00 | – | < 4.00 | < 4.00 | 1.2 | Active | Active | 102 | 4 | 230 | – | – | – | –
23 | COc1cc(COC(=O)C2CCCC2)c(-c2c(COC(=O)C3CCCC3)cc(OC)c3c2OCO3)c2c1OCO2 | < 4.00 | < 4.00 | – | < 4.00 | < 4.00 | 1.2 | Active | Active | 20 | 23 | 310 | – | – | – | –
24 | COc1cc(COC(=O)CC(C)C)c(-c2c(COC(=O)CC(C)C)cc(OC)c3c2OCO3)c2c1OCO2 | < 4.00 | < 4.00 | – | < 4.00 | < 4.00 | 1.2 | Active | Active | 112 | 6 | 79 | – | – | – | –
25 | COc1cc(COC(=O)c2ccc(C)cc2)c(-c2c(COC(=O)c3ccc(C)cc3)cc(OC)c3c2OCO3)c2c1OCO2 | < 4.00 | < 4.00 | – | < 4.00 | < 4.00 | 1.2 | Active | Active | 27 | 11 | 51 | – | – | – | –

From ChEMBL document CHEMBL2086383, “Antitumor agents. 293. Nontoxic dimethyl-4,4'-dimethoxy-5,6,5',6'-dimethylenedioxybiphenyl-2,2'-dicarboxylate (DDB) analogues chemosensitize multidrug-resistant cancer cells to clinical anticancer drugs” (J Med Chem, 2012)
